# Bioassay records: PubChem BioAssay, The Scripps Research Institute Molecular Screening Center
# Compounds with a hit are over-represented: about 1.9% of the library has one in this group of screens.
# PP1 inh = blocks human PP1-alpha phosphatase, a PP5 counter-screen | P62136 | purified PP1alpha, OMFP fluorescence | inhibition, % at 6.7 µM | actives 0.9% (n = 320,000) | AID 2235;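 active means inhibition above the mean inhibition of all tested compounds plus 3 SD, computed separately for each screening campaign, cut at about 15% in these data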
# ZTA counter = blocks Epstein-Barr virus ZTA, an EBNA-1 counter-screen | P03206 | ZTA-DNA binding, fluorescence polarization | inhibition, % at 11 µM | actives 0.15% (n = 320,000) | AID 2234; in the data active means inhibition above about 33%
# Target sequence (P03206 whole entry, looked up): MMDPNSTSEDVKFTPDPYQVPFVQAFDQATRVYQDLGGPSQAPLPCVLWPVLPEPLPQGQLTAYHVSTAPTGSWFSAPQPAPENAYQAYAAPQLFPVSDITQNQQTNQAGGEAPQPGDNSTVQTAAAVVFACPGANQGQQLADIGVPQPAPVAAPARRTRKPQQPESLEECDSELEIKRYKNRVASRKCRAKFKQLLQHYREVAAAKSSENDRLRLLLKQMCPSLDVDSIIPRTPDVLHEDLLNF
# EBNA-1 inhibitor = blocks EBNA-1 binding to DNA; inhibition, % at 14.8 µM; EBNA-1 DNA binding, fluorescence polarization; actives 0.34% (n = 300,000); AID 1950; in the data active means inhibition above about 28%
# NS3 helicase inh = HCV NS3 helicase inhibition | NS3 helicase DNA unwinding, Cy5 molecular beacon fluorescence | actives 0.56% (n = 290,000) | inhibition, % at 10.9 µM | AID 1800;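 active means inhibition above the mean of all tested compounds plus 3 SD, set per campaign, cut at about 35% in these data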
#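 Control set: DMSO versus 110 µM thioflavine S; Material: NS3 helicase fragment of HCV; Measured by: Cy5 fluorescence at 0 and 60 min, beacon hairpin quenching; Read-out basis: percent inhibition from t60/t0 fluorescence ratio; Times: reaction time 60 min, 25 °C; Repeats: single replicate; Compound dosing: single dose, 10.9 µM nominal final, DMSO 0.8% final.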
# core dimer inh = HCV core protein dimerization inhibition. TR-FRET GST/Flag-core106 dimerization, 1536-well. actives 0.33% (n = 300,000). inhibition, % at 5 µM. AID 1899;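 active means inhibition above the mean of all tested compounds plus 3 SD, set per screening campaign, cut at about 45% in these data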
#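 Test system: GST/Flag-tagged HCV core106 proteins; Medium: KF-containing HEPES buffer, pH 7.45, DTT, CHAPS, BSA; Times: compound-protein-antibody incubation 4 h at 22.5 °C; Detection: TR-FRET 671 and 617 nm emission; Benchmarks: wells lacking GST-core106 and wells with excess unlabelled core106.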
# NS3 helicase cf = HCV NS3 helicase inhibition, confirmation assay. NS3 helicase DNA unwinding, Cy5 molecular beacon fluorescence. actives 31% (n = 1,600). shares compounds with NS3 helicase inh. AID 1943. inhibition, % at 10.9 µM;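 active means inhibition above the mean of all tested compounds plus 3 SD, cutoff set per campaign, cut at about 36% in these data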
# DNA FID counter = intercalator displacement, NS3 helicase counter-screen | shares compounds with NS3 helicase inh | DNA fluorescent intercalator displacement, fluorescence | inhibition, % at 7.9 µM | actives 4% (n = 1,600) | AID 1945; in the data active means inhibition above about 37%;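 further: higher means more displacement of ethidium bromide from the DNA hairpin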
# DNA FID DR = counter-screen for HCV NS3 helicase inhibitors: DNA intercalator displacement dose response; shares compounds with NS3 helicase inh; IC50, µM; AID 2172; fluorescent intercalator displacement from DNA, fluorescence; 120 tested, under 10 active; call rule not given here
# A number is an active result; i = inactive; nt = not tested or not shown; + = active, no number.
SMILES,PP1 inh,ZTA counter,EBNA-1 inhibitor,NS3 helicase inh,core dimer inh,NS3 helicase cf,DNA FID counter,others
COCCn1c(SCC(=O)NC2(C#N)CCCCC2)nc2ccccc2c1=O,i,i,nt,nt,nt,nt,nt,
NS(=O)(=O)c1ccc2nc(NC(=O)c3ccc4ncsc4c3)sc2c1,i,i,i,44,i,42,i,DNA FID DR=i
CC(=O)NCCc1nc2cc(NS(=O)(=O)c3ccc(Cl)cc3)ccc2n1C,i,i,i,37,i,i,i,
Cc1cc(C)c(-c2c(O)c3cccc4c3n(c2=O)CCC4)c(C)c1,i,i,i,40,i,i,i,
C=C1c2cccc(O)c2C(O)=C2C(=O)[C@]3(O)C(O)=C(C(N)=O)C(=O)[C@@H](N(C)C)[C@@H]3[C@@H](O)[C@H]12,50,i,i,85,i,55,i,DNA FID DR=i
Cc1cc(NC(=O)COC(=O)CNC(=O)c2cccs2)c([N+](=O)[O-])cc1C,i,i,i,nt,i,nt,nt,
O=C1NN(c2ccccc2)C(=O)/C1=C\c1ccccc1OCC(=O)N1CCOCC1,i,i,i,49,i,i,i,
CCc1nn(CC(=O)NCCCN2CCOCC2)c(=O)c2cc3cc(F)ccc3n12,i,i,i,i,i,nt,nt,
CCCCn1c(NS(=O)(=O)c2ccc(C)cc2)c(S(=O)(=O)c2ccccc2)c2nc3ccccc3nc21,i,i,i,38,i,72,i,DNA FID DR=i
COc1ccc(Nc2cc(C(=O)NCCCN3CCN(C)CC3)c3ccccc3n2)c(OC)c1,i,i,i,64,i,i,66,
COc1ccc(S(=O)(=O)NC(C)C(=O)Nc2ccc3c(c2)OCCO3)cc1OC (stereo not given),i,i,i,i,i,nt,nt,
O=C(O)CCc1ccc(-c2ccc(Cl)cc2)n1Cc1ccco1,i,i,i,36,i,68,i,
C=CCOc1ccc(C2/C(=C(\O)c3ccc4c(c3)CC(C)O4)C(=O)C(=O)N2CCN2CCOCC2)cc1OCC (stereo not given),i,i,i,i,i,nt,nt,
Cn1cccc1CC(=O)NNC(=S)Nc1ccc(F)cc1,i,i,i,36,i,i,i,
CN(C)c1ccc(C2CC(c3ccccc3)=Nc3nc(-c4ccccc4)cn32)cc1 (stereo not given),nt,nt,nt,i,nt,nt,nt,
N#CC1=C(S)N(c2ccccc2)C(c2ccc(-c3cccc(Cl)c3)o2)NC1=O (stereo not given),i,i,i,36,i,60,i,
O=C1OC(c2ccco2)=N/C1=C\c1ccc(-c2cccc(C(F)(F)F)c2)o1,i,i,i,37,i,47,i,DNA FID DR=i
O=C(COC(=O)CCCN=C1NS(=O)(=O)c2ccccc21)NNC(=O)c1ccccc1,i,i,i,nt,i,nt,nt,
Cc1ccc(C=Nc2ccc(N(C)C)cc2)o1,i,+,+,39,i,i,i,
O=C(NCc1cccs1)c1cc(S(=O)(=O)N2CCOCC2)ccc1N1CCCC1,i,i,nt,nt,nt,nt,nt,
O=C(N/C(=C\c1ccccc1)C(=O)N1CCOCC1)c1ccccc1Cl,i,i,i,36,i,i,i,
COC(=O)[C@@]12CCCCN1[C@H](c1ccc(-c3ccc4c(c3)OCO4)c(OC)c1)[C@@H]1C(=O)N(C)C(=O)[C@@H]12,i,i,i,nt,i,nt,nt,
Cc1cc2c(c(SCC(=O)NCc3ccccc3Cl)n1)C(=O)OC2,i,i,i,i,i,nt,nt,
c1coc(-c2nc3ccccc3nc2-c2ccco2)c1,i,i,i,i,i,nt,nt,
C/C(=N\NC(=S)NCCc1ccccc1)c1ccc(O)cc1O,i,i,i,50,i,i,i,
SMILES,PP1 inh,ZTA counter,EBNA-1 inhibitor,NS3 helicase inh,core dimer inh,NS3 helicase cf,DNA FID counter,others
O=C(COC(=O)c1cc(-c2ccco2)nc2ccccc12)NCc1ccccc1,i,i,i,i,i,nt,nt,
COc1ccccc1N1CCN(C(=O)CCCNC(=O)Cn2cnc3sc(C)c(C)c3c2=O)CC1,i,i,i,i,i,nt,nt,
CN(C)S(=O)(=O)c1cccc(NC(=S)N/N=C/c2ccc(O)c(O)c2O)c1,nt,nt,nt,41,nt,i,50,
COCc1nnc(NC(=O)C2CC(=O)N(C3CCCC3)C2)s1 (stereo not given),i,i,i,i,i,nt,nt,
N#CCC(=N)N1CCN(c2ccccc2)CC1,i,i,i,i,i,nt,nt,
COc1ccc(C(=O)CC(=O)C(=O)Nc2ccc(Cl)cc2)cc1,i,i,i,43,i,i,i,
C[C@H]1c2cccc(O)c2C(O)=C2C(=O)C3(O)C(O)=C(C(N)=O)C(=O)[C@@H](N(C)C)[C@@H]3[C@@H](O)[C@@H]21 (stereo not given in full),i,i,i,nt,i,nt,nt,
